Calls of active or inactive are those of the source.
Assays:
[1] = test system: Epidermal growth factor receptor (Homo sapiens), P00533 [UNDEFINED MUTATION]; conditions: MGH121, dose 500.0 nM, time 6-48 hrs, TDE = time-dependent effect
A549 = assay: Anticancer activity against KRAS-mutated human A549 cells assessed as reduction in cell viability at 1 to 10000 nM incubated for 72 hrs by CellTiter-Glo assay; assay type: functional, cell-based; conditions: dose 1-10000 nM
PC-9 = assay: Anti-tumor activity against human PC-9 cells expressing EGFR-C797S/T790M/del19 mutant xenografted in Balb-c nu/nu mouse assessed as decreased tumor growth at 75 mg/kg, po administered for 60 days and measured twice weekly in presence of cetuximab; assay type: functional, organism-based; conditions: time 60.0 day
Outline: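 PC9 EGFR-C797S/T790M/del19 xenografts in Balb-c nu/nu mice, randomized at ~200 mm³. […] Tumour volume 0.5×length×width² and body weight measured twice weekly. Survival shown by Kaplan-Meier curve. N = 6. Mann-Whitney U test on tumour volume at day 23.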

BaF3 [2] = conditions: Mus musculus, dose 30-1000 nM, time 6.0 hrs
BaF3 [3] = conditions: Mus musculus, dose 10-1000 nM, time 6.0 hrs

Sequence of Epidermal growth factor receptor (Homo sapiens), P00533 [UNDEFINED MUTATION] (P00533 whole entry, looked up, stated change not applied): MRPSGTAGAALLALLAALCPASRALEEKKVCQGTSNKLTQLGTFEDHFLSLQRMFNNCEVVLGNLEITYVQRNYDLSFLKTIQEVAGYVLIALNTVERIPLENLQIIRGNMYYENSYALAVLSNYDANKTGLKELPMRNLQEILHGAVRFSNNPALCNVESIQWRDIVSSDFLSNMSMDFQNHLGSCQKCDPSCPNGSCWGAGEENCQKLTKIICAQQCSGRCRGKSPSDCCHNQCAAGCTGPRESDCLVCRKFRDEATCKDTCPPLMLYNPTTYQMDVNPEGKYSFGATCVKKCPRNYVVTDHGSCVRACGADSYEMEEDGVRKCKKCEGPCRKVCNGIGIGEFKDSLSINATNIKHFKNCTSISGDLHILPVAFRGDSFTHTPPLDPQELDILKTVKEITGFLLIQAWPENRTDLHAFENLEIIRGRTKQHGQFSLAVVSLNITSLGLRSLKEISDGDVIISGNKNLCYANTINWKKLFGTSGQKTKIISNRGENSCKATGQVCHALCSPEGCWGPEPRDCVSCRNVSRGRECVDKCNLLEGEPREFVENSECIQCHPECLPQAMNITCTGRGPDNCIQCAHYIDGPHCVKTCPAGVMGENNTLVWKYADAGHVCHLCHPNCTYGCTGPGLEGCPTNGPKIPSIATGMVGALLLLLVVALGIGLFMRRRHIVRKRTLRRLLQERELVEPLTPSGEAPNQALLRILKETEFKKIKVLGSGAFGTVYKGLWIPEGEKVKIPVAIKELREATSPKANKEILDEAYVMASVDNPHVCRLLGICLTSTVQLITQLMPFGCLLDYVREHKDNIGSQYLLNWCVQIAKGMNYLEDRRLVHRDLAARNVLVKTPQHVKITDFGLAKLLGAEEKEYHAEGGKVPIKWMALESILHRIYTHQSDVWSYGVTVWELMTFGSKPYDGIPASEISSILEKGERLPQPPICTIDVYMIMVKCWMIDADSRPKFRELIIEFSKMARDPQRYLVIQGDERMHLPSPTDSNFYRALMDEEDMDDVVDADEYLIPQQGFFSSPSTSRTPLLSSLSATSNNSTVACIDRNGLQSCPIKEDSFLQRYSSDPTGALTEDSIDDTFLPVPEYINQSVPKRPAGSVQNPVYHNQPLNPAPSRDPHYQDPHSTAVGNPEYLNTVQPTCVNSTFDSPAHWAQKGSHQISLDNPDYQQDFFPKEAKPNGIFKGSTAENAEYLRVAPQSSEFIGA

COc1cc(N2CCC(N3CCN(C)CC3)CC2)ccc1Nc1ncc(Cl)c(Nc2ccccc2P(C)(C)=O)n1 [BRIGATINIB]
active: inhibition [1] Tde | Activity (A549) | Activity (PC-9) | inhibition (BaF3 [2]) | inhibition (BaF3 [3])

Reference: ChEMBL document CHEMBL5705906 (Nat Commun, 2017)
